Assay results as given in ChEMBL document CHEMBL1127548, “N-benzylnaltrindoles as long-acting delta-opioid receptor antagonists” (J Med Chem, 1994).

Experiments:
[1] = biological target: Delta-type opioid receptor (Mus musculus) (UniProt P32300); test: Antagonist potency was determined using D-Ala2, D-Leu5 enkephalin28 (DADLE) at delta-opioid receptor in mouse vas deferens (MVD); IC50 ratio; format: functional
Method in brief: (§1)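 Electrically stimulated tissue: agonists were morphine (μ) and ethylketazocine (κ) in guinea pig ileal longitudinal muscle, and DADLE (δ) in mouse vas deferens. Antagonist at 100 nM was incubated 15 min. IC50 ratio is agonist IC50 with antagonist divided by control IC50 in the same preparation, n ≥ 3, ±SE.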

[2] = biological target: Mu-type opioid receptor (Cavia porcellus) (UniProt P97266); test: Antagonist potency using morphine at mu-opioid receptor in electrically stimulated guinea pig ileal longitudinal muscle (GPI); IC50 ratio; format: functional; method in brief: as §1
[3] = biological target: Opioid receptors; delta & kappa (Homo sapiens) (UniProt P41145+P41143); test: Selectivity ratio is the ratio between delta and kappa receptor; format: protein assay
Method in brief: (§2)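 Selectivity ratio is the DADLE IC50 ratio divided by the morphine (δ/μ) or ethylketazocine (δ/κ) IC50 ratio. These IC50 ratios come from smooth muscle with 100 nM antagonist, 15 min. A value of 1 was used wherever an IC50 ratio was <1.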

[4] = biological target: Opioid receptors; mu & delta (Homo sapiens) (UniProt P41143+P35372); test: Selectivity ratio is the ratio between delta and mu receptor; format: protein assay; method in brief: as §2
[5] = biological target: Kappa-type opioid receptor (Cavia porcellus) (UniProt P41144); test: Antagonist potency was determined using ethylketazocine at kappa-opioid receptor in electrically stimulated guinea pig ileal longitudinal muscle (GPI); IC50 ratio; format: functional; method in brief: as §1
[6] = biological target: Mu-type opioid receptor (Mus musculus) (UniProt P42866); test: Antagonist potency was determined using morphine in mu-opioid receptor by icv administration in mouse after 24 hr; ED50 ratio; format: functional, organism-based
Method in brief: (§3)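 Mouse abdominal stretch antinociception assay. Antagonist was given icv at 5 nmol, with agonists tested 24 h later. DSLET and DPDPE were given icv; morphine and U50488 were given sc. ED50 ratio is agonist ED50 with antagonist divided by control ED50, with 95% confidence limits.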

[7] = biological target: Kappa-type opioid receptor (Mus musculus) (UniProt P33534); test: Antagonist potency was determined using U-50,488 in kappa-opioid receptor by icv administration in mouse after 24 hr; ED50 ratio; format: functional, organism-based; method in brief: as §3
[8] = biological target: Delta-type opioid receptor (Mus musculus) (UniProt P32300); test: Antagonist potency was determined using […] in delta2-opioid receptor by icv administration in mouse after 24 hr; ED50 ratio; format: functional, organism-based; method in brief: as §3
[9] = biological target: Delta-type opioid receptor (Mus musculus) (UniProt P32300); test: Antagonist potency was determined using DPDPE in delta1-opioid receptor by icv administration in mouse after 24 hr; ED50 ratio; format: functional, organism-based; method in brief: as §3

Sequence of Delta-type opioid receptor (Mus musculus) (P32300 whole entry): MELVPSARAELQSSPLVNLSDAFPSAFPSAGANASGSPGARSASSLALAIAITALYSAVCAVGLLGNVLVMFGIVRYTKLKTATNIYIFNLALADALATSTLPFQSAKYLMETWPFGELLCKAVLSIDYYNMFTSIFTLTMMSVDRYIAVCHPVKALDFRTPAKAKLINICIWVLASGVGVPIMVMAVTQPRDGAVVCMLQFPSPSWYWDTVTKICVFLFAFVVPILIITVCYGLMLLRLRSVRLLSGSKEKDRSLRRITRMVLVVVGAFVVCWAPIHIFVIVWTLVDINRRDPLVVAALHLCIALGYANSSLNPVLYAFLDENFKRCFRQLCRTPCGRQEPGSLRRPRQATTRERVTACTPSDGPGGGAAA
Sequence of Opioid receptors; delta & kappa (Homo sapiens) (P41143 whole entry, looked up): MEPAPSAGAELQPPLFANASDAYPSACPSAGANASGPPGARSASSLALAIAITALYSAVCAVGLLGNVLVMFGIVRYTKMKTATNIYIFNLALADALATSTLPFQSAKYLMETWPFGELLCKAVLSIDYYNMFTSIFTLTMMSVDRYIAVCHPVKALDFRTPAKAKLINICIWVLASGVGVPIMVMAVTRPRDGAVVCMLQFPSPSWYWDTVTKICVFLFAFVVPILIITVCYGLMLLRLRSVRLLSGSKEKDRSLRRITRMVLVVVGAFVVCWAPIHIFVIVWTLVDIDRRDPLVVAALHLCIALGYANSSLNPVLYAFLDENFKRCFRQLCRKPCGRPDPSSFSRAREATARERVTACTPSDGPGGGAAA
Sequence of Opioid receptors; delta & kappa (Homo sapiens) (P41145 whole entry, looked up): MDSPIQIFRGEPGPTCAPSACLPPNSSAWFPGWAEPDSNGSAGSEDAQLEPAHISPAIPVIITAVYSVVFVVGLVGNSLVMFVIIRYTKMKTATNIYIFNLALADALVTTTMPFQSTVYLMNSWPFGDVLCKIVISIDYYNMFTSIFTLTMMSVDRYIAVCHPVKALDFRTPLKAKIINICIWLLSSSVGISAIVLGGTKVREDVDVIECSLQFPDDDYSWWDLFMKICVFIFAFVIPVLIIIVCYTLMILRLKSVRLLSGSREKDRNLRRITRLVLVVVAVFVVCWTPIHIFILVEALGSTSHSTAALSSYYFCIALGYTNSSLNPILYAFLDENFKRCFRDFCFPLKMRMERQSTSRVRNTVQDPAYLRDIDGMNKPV
Sequence of Mu-type opioid receptor (Cavia porcellus) (P97266 whole entry): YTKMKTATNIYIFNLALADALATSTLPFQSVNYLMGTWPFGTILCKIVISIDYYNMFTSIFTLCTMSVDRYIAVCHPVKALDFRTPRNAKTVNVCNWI
Sequence of Kappa-type opioid receptor (Cavia porcellus) (P41144 whole entry): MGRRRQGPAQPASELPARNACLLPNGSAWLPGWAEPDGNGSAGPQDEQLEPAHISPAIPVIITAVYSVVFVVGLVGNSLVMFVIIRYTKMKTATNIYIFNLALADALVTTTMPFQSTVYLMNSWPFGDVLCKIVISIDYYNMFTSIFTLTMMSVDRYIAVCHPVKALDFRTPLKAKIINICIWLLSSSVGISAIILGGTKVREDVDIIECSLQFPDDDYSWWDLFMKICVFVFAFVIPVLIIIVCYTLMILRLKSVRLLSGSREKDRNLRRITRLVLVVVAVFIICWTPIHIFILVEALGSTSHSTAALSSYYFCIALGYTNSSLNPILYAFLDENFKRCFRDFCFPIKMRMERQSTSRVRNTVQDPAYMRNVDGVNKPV
Sequence of Opioid receptors; mu & delta (Homo sapiens) (P35372 whole entry, looked up): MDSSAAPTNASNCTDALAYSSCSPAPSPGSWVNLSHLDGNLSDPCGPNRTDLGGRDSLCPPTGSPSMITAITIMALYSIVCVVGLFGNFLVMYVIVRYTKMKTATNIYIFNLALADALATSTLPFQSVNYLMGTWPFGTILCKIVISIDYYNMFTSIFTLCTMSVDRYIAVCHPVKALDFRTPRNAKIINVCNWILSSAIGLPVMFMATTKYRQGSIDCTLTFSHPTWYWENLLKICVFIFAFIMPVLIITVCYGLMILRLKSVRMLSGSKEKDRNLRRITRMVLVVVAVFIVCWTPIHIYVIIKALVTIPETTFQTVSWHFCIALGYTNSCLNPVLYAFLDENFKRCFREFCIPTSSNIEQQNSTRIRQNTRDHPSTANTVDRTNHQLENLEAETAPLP
Sequence of Opioid receptors; mu & delta (Homo sapiens) (P41143 whole entry, looked up): as the sequence (P41143 whole entry, looked up) above
Sequence of Mu-type opioid receptor (Mus musculus) (P42866 whole entry): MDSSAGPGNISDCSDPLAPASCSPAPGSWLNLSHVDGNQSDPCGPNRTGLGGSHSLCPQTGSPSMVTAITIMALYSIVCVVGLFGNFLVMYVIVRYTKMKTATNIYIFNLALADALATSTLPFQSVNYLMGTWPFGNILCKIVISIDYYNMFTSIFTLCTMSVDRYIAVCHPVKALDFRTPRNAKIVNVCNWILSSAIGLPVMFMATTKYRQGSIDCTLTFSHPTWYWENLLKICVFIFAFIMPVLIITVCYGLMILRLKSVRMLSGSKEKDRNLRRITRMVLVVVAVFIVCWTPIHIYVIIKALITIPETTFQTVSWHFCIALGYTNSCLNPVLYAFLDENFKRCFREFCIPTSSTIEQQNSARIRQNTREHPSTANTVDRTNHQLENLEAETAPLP
Sequence of Kappa-type opioid receptor (Mus musculus) (P33534 whole entry): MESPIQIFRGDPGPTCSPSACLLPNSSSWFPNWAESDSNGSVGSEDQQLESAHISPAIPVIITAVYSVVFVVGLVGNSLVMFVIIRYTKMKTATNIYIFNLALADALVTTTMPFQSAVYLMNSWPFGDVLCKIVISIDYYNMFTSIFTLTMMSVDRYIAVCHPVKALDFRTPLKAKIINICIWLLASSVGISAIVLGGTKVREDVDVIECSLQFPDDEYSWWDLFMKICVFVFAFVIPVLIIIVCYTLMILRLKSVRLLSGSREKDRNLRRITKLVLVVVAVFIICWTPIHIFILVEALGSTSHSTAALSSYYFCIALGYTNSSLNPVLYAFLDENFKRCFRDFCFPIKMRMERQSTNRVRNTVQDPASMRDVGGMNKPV

| SMILES | Ratio [1] | Ratio [2] | Selectivity ratio [3] | Selectivity ratio [4] | Ratio [5] | Ratio [6] | Ratio [7] | Ratio [8] | Ratio [9] |
| --- | --- | --- | --- | --- | --- | --- | --- | --- | --- |
| Oc1ccc2c3c1O[C@H]1c4c(c5ccccc5n4Cc4c(F)c(F)c(F)c(F)c4F)C[C@@]4(O)[C@@H](C2)N(CC2CC2)CC[C@]314 | 52 | 1.4 | 52 | 37 | 0.7 |  |  |  |  |
| Nc1ccc(Cn2c3c(c4ccccc42)C[C@@]2(O)[C@H]4Cc5ccc(O)c6c5[C@@]2(CCN4CC2CC2)[C@H]3O6)cc1 | 288 | 2.7 | 188 | 106 | 1.5 | 1.1 | 0.64 | 5.9 |  |
| O=[N+]([O-])c1ccc(Cn2c3c(c4ccccc42)C[C@@]2(O)[C@H]4Cc5ccc(O)c6c5[C@@]2(CCN4CC2CC2)[C@H]3O6)cc1 | 38 | 0.5 | 38 | 38 | 0.4 |  |  |  |  |
| O=[N+]([O-])c1ccccc1Cn1c2c(c3ccccc31)C[C@@]1(O)[C@H]3Cc4ccc(O)c5c4[C@@]1(CCN3CC1CC1)[C@H]2O5 | 31 | 2.3 | 31 | 13 | 0.8 |  |  |  |  |
| Oc1ccc2c3c1O[C@H]1c4c(c5ccccc5n4Cc4ccccc4)C[C@@]4(O)[C@@H](C2)N(CC2CC2)CC[C@]314 | 208 | 1.6 | 208 | 131 | 0.4 | 1.2 | 0.77 | 10 | 1.3 |
| Nc1cccc(Cn2c3c(c4ccccc42)C[C@@]2(O)[C@H]4Cc5ccc(O)c6c5[C@@]2(CCN4CC2CC2)[C@H]3O6)c1 | 148 | 1.3 | 100 | 111 | 1.5 |  |  |  |  |
| Oc1ccc2c3c1O[C@H]1c4[nH]c5ccccc5c4C[C@@]4(O)[C@@H](C2)N(CC2CC2)CC[C@]314 | 459 | 11.2 | 353 | 41 | 1.3 |  |  |  |  |
| O=[N+]([O-])c1cccc(Cn2c3c(c4ccccc42)C[C@@]2(O)[C@H]4Cc5ccc(O)c6c5[C@@]2(CCN4CC2CC2)[C@H]3O6)c1 | 112 | 0.9 | 112 | 112 | 0.6 |  |  |  |  |
| Nc1ccccc1Cn1c2c(c3ccccc31)C[C@@]1(O)[C@H]3Cc4ccc(O)c5c4[C@@]1(CCN3CC1CC1)[C@H]2O5 | 120 | 1 | 120 | 120 | 0.9 |  |  |  |  |
